Sampled rows, rich in hits. Any-hit rate of the full collection: about 0.99%.
GSK3A inh: inhibitors of human GSK-3 alpha kinase. P49840. ADP-Glo luminescence, 60 min. inhibition, % at 10 µM. 0.1% of 320,000 active. AID 2650;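 active = more than half of replicates show inhibition above 20%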;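 note: GST-tagged GSK-3 alpha with peptide substrate and 25 µM ATP; 0% = DMSO neutral wells and 100% = GW8510 positive control wells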
Target sequence (P49840 whole entry, looked up): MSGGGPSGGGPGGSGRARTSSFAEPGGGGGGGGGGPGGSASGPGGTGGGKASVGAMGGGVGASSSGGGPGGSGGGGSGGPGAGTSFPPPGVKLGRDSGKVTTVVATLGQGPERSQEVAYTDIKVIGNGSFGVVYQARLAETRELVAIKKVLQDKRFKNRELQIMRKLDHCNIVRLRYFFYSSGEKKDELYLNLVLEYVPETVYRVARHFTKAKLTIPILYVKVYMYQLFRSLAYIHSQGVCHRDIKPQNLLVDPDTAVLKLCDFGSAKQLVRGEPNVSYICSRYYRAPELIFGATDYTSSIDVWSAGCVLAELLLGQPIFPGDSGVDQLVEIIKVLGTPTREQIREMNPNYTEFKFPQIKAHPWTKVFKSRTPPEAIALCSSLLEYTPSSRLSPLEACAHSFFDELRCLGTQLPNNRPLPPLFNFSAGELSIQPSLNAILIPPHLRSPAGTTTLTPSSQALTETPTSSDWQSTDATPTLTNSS
Rin1-Abl PPI inh: inhibitors of human Rin1-Abl protein interaction; P00519+Q13671; TR-FRET Rin1/Abl binding, biochemical; inhibition, % at 7.35 µM; 0.4% of 360,000 active; AID 588664; in the data active = inhibition above about 5%, passing the limit was not always enough
STK33 inh: blocks human STK33 kinase activity; purified STK33, MBP phosphorylation, ADP-Glo luminescence; 0.073% of 320,000 active; inhibition, % at 10 µM; Q9BYT3;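 active = inhibition at or above 25%, using the most active replicate where run in duplicate; inactive = inhibition below 25%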
DYRK1A inh: inhibitors of rat Dyrk1A kinase | inhibition, % at 12.5 µM | 0.43% of 310,000 active | ADP-Glo luminescence, NFATc1 peptide; in the data active = inhibition above about 50%;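 note: plate controls were vehicle with enzyme for no effect and no enzyme for full effect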
GSK3B inh: human GSK3beta kinase inhibition; activity score (negative = inhibition), % at 10 µM; GST-GSK3beta kinase, ADP-Glo luminescence, 60 min; active compounds read low; P49841; 0.038% of 300,000 active;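 active = more than half of replicate wells score below -50%, meaning over 50% inhibition versus plate controls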;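 note: 0% = median DMSO wells and -100% = median GW8510 positive control wells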
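Test system: GST-tagged human GSK3beta kinase, cell-free; evaluation: activity score scaled between in-plate DMSO and GW8510 controls; measured by: ADP-Glo luminescence; incubation: 60 min reaction, RT; benchmarks: DMSO and 20 µM GW8510; reagent: peptide substrate plus 25 µM ATP (final); medium: Tris/MgCl2 kinase buffer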
Arr AP2 block: inhibitors of human beta-arrestin and AP2 interaction. FITC-arrestin peptide / GST-AP2 beads, flow cytometry; AP2 beta2 appendage carries R879A mutation. inhibition, % at 10 µM. 0.31% of 340,000 active. AID 504490;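 active = inhibition above a set limit, near 3 SD of compounds lacking own fluorescence, cut at about 54% in these data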;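 note: plate controls were DMSO wells for no effect and 5 µM unlabelled arrestin peptide for full effect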
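test system = AP2 appendage R879A on GSH beads | buffer or medium = PBS plus Tween 20 (0.05%) and BSA (0.1%) | incubation = 12 min plus 1 h, RT | detection = bead flow cytometry, FITC channel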
Starred values were filed as active, the others as inactive.

How did CC1=NN(c2ccccc2)C(=O)C1=Cc1ccccc1 do in these assays?
Rin1-Abl PPI inh: 29*

What do the screens show for `Cc1ccc(C(=O)NCc2ccco2)c(C)c1`?
GSK3A inh: 0; Rin1-Abl PPI inh: -1; STK33 inh: 0; DYRK1A inh: -2; GSK3B inh: -4; Arr AP2 block: 7

What do the screens show for `Cc1cc2c(N=O)c(NO)ccc2[nH]1`?
GSK3A inh: 5; Rin1-Abl PPI inh: 12*; STK33 inh: 7; DYRK1A inh: 40; GSK3B inh: -1; Arr AP2 block: 22

What do the screens show for `CC1CCC(NC(=O)CN2CCN(S(=O)(=O)c3ccc(Br)s3)CC2)CC1` (configuration not stated)?
Rin1-Abl PPI inh: 1

Results for Cn1c(=O)c2[nH]c(CCCc3nc4ccccc4[nH]3)nc2n(C)c1=O ?
Rin1-Abl PPI inh: 1; DYRK1A inh: -4; Arr AP2 block: 5

Results for CCOc1ccc(-c2c(C(=O)N/N=C/c3ccoc3)nnn2-c2nonc2N)cc1 ?
GSK3A inh: 7; Rin1-Abl PPI inh: 1; STK33 inh: 0; DYRK1A inh: 3; GSK3B inh: 0; Arr AP2 block: -4

What do the screens show for `C=CC(=O)Nc1cccc(Nc2nc(N[C@H]3CC[C@H](N(C)C)CC3)nc3c2ncn3C(C)C)c1`?
Rin1-Abl PPI inh: -2; DYRK1A inh: 88*; Arr AP2 block: 32

Results for COc1ccc(-c2nc(-c3ccccn3)no2)cc1 ?
GSK3A inh: 33; Rin1-Abl PPI inh: 2; STK33 inh: 29*; DYRK1A inh: 35; GSK3B inh: -20; Arr AP2 block: 1

What do the screens show for `Cc1ccc(Oc2ccc(NC(=O)C3=CC=CN4CCS(=O)(=O)N=C34)cc2)cc1`?
GSK3A inh: -1; Rin1-Abl PPI inh: 2; STK33 inh: 0; DYRK1A inh: -2; Arr AP2 block: -3

How did CC1=C(C(=O)N(C(C)C)C(C)C)CC(CC(=O)NCCc2ccccn2)C(=O)N1Cc1ccc(F)cc1 (configuration not stated) do in these assays?
Rin1-Abl PPI inh: 3

What do the screens show for `O=C(Nc1ccn(C2CC(OC(=O)c3ccccc3)C(CO)O2)c(=O)n1)c1ccccc1` (configuration not stated)?
GSK3A inh: -4; Rin1-Abl PPI inh: 9.1*; STK33 inh: 0; DYRK1A inh: -1; GSK3B inh: 2; Arr AP2 block: -4

Results for O=C1C=C(O)c2c(O)cc(O)c(O)c2C1=O ?
GSK3A inh: 3; Rin1-Abl PPI inh: 58*; STK33 inh: 6; DYRK1A inh: 27; GSK3B inh: 1; Arr AP2 block: 6

Results for Oc1cc(O)cc(/C=C/c2ccc(O)c(O)c2)c1 ?
GSK3A inh: 28; Rin1-Abl PPI inh: 4; STK33 inh: 50*; DYRK1A inh: 69*; Arr AP2 block: 10

Results for CC1(C)COC(c2cc3c(cc2Br)OCO3)OC1 ?
Rin1-Abl PPI inh: 2; DYRK1A inh: -1; Arr AP2 block: 6

Results for CCCC(=O)N(CCN1CCOCC1)c1nc2c(OCC)cccc2s1 ?
GSK3A inh: 0; Rin1-Abl PPI inh: 5; STK33 inh: 1; DYRK1A inh: -1; GSK3B inh: 1; Arr AP2 block: 4

How did O=c1[nH][nH]c2c(N=Cc3ccccc3O)ccc(F)c12 do in these assays?
Rin1-Abl PPI inh: 17*; DYRK1A inh: 58*; Arr AP2 block: 39

Results for Oc1c(Cl)cc(CN2CCCCC2)c2cccnc12 ?
GSK3A inh: -3; Rin1-Abl PPI inh: 12*; STK33 inh: -2; DYRK1A inh: -7; GSK3B inh: 2; Arr AP2 block: 20

What do the screens show for `CCCC(C(=O)NNC(=O)c1cc(C)oc1C)c1ccccc1` (configuration not stated)?
GSK3A inh: -4; Rin1-Abl PPI inh: 2; STK33 inh: 0; DYRK1A inh: 0; Arr AP2 block: 36

Results for CC(=O)Oc1cc(C(=O)OCC(=O)NC23CC4CC(CC(C4)C2)C3)cc(OC(C)=O)c1OC(C)=O ?
Rin1-Abl PPI inh: 9.8*; DYRK1A inh: -1; Arr AP2 block: 10

What do the screens show for `CCOC1(OCC)N=C(N)C2(C#N)C(c3ccc(NC(C)=O)cc3)C12C#N` (configuration not stated)?
GSK3A inh: 60*; Rin1-Abl PPI inh: 0; STK33 inh: 13; DYRK1A inh: 36; GSK3B inh: 3; Arr AP2 block: 22

What do the screens show for `CN(C)c1ccc2nc3ccc(=O)cc-3sc2c1`?
Rin1-Abl PPI inh: 14*

How did NS(=O)(=O)c1ccc(NC(=O)CSc2nnc(-c3ccc(O)cc3)o2)cc1 do in these assays?
GSK3A inh: 53*; Rin1-Abl PPI inh: 0; STK33 inh: 7; DYRK1A inh: 30; GSK3B inh: -2; Arr AP2 block: -9

What do the screens show for `Cc1[nH][nH]c(=O)c1N=Nc1ccc(S(N)(=O)=O)cc1`?
GSK3A inh: 59*; Rin1-Abl PPI inh: -2; STK33 inh: 3; GSK3B inh: -22; Arr AP2 block: 4

Results for Fc1cccc(Cl)c1CSc1nnc(-c2ccncc2)o1 ?
GSK3A inh: 57*; Rin1-Abl PPI inh: 3; STK33 inh: 2; DYRK1A inh: 37; GSK3B inh: -34; Arr AP2 block: 11

How did COc1ccc(/C=C/c2nc3ccccc3n2C)cc1 do in these assays?
GSK3A inh: 45; Rin1-Abl PPI inh: -1; STK33 inh: 50*; DYRK1A inh: 30; GSK3B inh: -38; Arr AP2 block: 9

Results for CCN(C[C@H]1N[C@@](C)(C(=O)OC)[C@H]2C(=O)N(Cc3ccccc3)C(=O)[C@@H]12)C(=O)Nc1ccc(F)cc1 ?
GSK3A inh: -1; Rin1-Abl PPI inh: -2; STK33 inh: -1; DYRK1A inh: 0; Arr AP2 block: 3

How did Cn1c(=O)c2[nH]c(CCCC(=O)O)nc2n(Cc2ccccc2)c1=S do in these assays?
GSK3A inh: 84*; Rin1-Abl PPI inh: -3; STK33 inh: 1; DYRK1A inh: -16; GSK3B inh: -51*; Arr AP2 block: 0

How did CCN1CCN(c2nc(Nc3ccccc3)nc(N)c2[N+](=O)[O-])CC1 do in these assays?
Rin1-Abl PPI inh: -2; DYRK1A inh: -2; GSK3B inh: -4; Arr AP2 block: -1
